We go through five compounds from PMC3701955 (Bioorganic & medicinal chemistry, 2012).

Read-outs that look alike come from different tables or passages of the source.

In one data set the test system is OTR and V1aR. Description: Receptor autoradiography with the radioligand on prairie vole brain slices. As to conditions: 70 pM radioligand. The data set is classed as binding. The gist of the method: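 Prairie vole brains were cut at 20 μm from prefrontal cortex through nucleus accumbens and ventral pallidum, stored at −80 °C, and thawed. Sections were dipped in 0.1% paraformaldehyde/PBS pH 7.4 and rinsed in 50 mM Tris pH 7.4. They were incubated 1 h with 70 pM radioiodinated test compound without competitor, then washed in 50 mM Tris + 2% MgCl2 pH 7.4, air-dried, and exposed to film 72 h. Six animals per study.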

The format of data set [1] is in vivo. As to conditions: female Sprague–Dawley rats, iv; for Biodistribution of radioactivity in brain region, Amygdala / Biodistribution of radioactivity in brain region, Basal Hypothalamus / Biodistribution of radioactivity in brain region, Cerebellum / Biodistribution of radioactivity in brain region, Remaining Brain / Biodistribution of radioactivity, Blood / Biodistribution of radioactivity, Heart / Biodistribution of radioactivity, Kidney / Biodistribution of radioactivity, Liver / Biodistribution of radioactivity, Lung / Biodistribution of radioactivity, Muscle / Biodistribution of radioactivity, Uterus / Biodistribution of radioactivity in brain region, Dorsal Striatum / Biodistribution of radioactivity, Brain: mean ± SD; for Biodistribution of radioactivity, Brain: total brain.

For data set [2] the following is noted: cited from earlier work.
A further data set deals with T1, human OTR (Homo sapiens, UniProt P30559).
T1 sequence (P30559 1-389): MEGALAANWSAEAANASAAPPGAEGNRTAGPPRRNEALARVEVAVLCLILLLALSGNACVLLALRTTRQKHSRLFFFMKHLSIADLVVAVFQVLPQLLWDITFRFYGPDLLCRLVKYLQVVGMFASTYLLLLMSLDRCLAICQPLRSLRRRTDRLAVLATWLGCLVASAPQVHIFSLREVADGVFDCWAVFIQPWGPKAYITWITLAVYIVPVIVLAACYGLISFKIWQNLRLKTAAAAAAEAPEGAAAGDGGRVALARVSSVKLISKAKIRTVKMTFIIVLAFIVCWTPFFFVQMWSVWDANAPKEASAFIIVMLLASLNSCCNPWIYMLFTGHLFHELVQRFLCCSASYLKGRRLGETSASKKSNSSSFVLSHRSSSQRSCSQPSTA
The format is binding. As to conditions: human receptors.

A further data set addresses human V1aR (Homo sapiens, UniProt P37288). The data set is classed as binding. The settings on record: competition with [3H]-AVP, NIMH PDSP.
Data set [3] addresses T2, human vasopressin receptor V1b (Homo sapiens, UniProt P47901).
T2 sequence (P47901 1-424): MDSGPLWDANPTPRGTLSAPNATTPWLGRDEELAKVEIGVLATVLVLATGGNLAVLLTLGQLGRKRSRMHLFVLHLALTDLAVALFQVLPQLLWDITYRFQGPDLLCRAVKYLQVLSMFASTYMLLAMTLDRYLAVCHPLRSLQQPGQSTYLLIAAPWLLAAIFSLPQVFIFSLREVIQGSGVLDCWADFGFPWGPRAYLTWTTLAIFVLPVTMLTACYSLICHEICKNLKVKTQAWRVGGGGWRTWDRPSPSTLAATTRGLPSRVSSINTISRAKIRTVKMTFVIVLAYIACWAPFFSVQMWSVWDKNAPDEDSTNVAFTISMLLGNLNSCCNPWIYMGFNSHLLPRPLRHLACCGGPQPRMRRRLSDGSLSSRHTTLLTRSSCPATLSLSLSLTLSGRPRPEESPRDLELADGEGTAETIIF
The data set is classed as binding. The settings on record: competition with [3H]-AVP, NIMH PDSP.

The target of data set [4] is human vasopressin receptor V2 (Homo sapiens, UniProt P30518). The format is binding. The settings on record: competition with [3H]-AVP, NIMH PDSP.
Another data set relates to rodent OTR. The settings on record: prairie vole brain sections.

human V1aR, sequence (P37288 whole entry): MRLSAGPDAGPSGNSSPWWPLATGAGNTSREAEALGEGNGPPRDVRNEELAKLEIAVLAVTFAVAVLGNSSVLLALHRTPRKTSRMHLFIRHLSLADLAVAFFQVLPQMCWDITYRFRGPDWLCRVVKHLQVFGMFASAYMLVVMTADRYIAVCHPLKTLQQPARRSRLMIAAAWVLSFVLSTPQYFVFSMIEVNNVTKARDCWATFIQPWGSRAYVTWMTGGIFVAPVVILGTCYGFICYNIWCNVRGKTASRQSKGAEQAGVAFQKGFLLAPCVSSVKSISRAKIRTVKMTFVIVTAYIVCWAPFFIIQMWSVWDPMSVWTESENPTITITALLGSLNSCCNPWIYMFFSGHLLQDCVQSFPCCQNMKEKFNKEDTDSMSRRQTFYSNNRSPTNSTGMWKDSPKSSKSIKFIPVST
human vasopressin receptor V2, sequence (P30518 whole entry): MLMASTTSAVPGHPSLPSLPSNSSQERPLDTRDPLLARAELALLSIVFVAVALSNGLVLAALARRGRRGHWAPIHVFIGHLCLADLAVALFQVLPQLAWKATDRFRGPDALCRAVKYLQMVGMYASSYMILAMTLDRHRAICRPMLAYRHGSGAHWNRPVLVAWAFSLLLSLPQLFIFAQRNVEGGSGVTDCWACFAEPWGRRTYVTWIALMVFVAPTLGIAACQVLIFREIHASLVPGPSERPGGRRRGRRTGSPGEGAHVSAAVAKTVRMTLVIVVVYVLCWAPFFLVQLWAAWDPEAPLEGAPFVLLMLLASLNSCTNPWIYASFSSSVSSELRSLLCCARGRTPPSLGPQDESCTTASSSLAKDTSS

Take `CS(=O)(=O)N1CCC(Oc2ccc(CC(=O)N3CCC(N4C(=O)CCc5ccccc54)CC3)c(OC/C=C/[125I])c2)CC1` [[^125I]1, (E)-1-(1-(2-(2-(3-[125I]Iodoallyloxy)-4-(1-(methylsulfonyl)piperidin-4-yloxy)phenyl)acetyl)piperidin-4-yl)-3,4-dihy droquinolin-2(1H)-one]: the “autoradiographic binding to brain regions” value with OTR and V1aR was “bind to receptors in the NAcc and VP”. In addition, in data set [1], the “in vivo stability of the radiolabel (thyroid / bone uptake over time)” value was “broken down readily in vivo at the iodine position”. In data set [1] (15 min), the “Biodistribution of radioactivity in brain region, Amygdala” value (“Biodistribution … Amygdala” for short) turned out to be 0.09 ± 0.02 %ID/g; the “Biodistribution of radioactivity in brain region, Basal Hypothalamus” value (from here on “Biodistribution … Basal Hypothalamus”) turned out to be 0.08 ± 0.01 %ID/g; the “Biodistribution of radioactivity in brain region, Cerebellum” value is listed as 0.08 ± 0.01 %ID/g; the “Biodistribution of radioactivity in brain region, Remaining Brain” value stood at 0.07 ± 0.01 %ID/g. In data set [1] (15 min), the “Biodistribution of radioactivity, Blood” value worked out at 0.58 ± 0.51 %ID/g; the “Biodistribution of radioactivity, Heart” value is recorded as 0.82 ± 0.70 %ID/g; the “Biodistribution of radioactivity, Kidney” value was found to be 0.96 ± 0.84 %ID/g; the “Biodistribution of radioactivity, Liver” value is given as 5.67 ± 5.08 %ID/g. In data set [1] (15 min), the “Biodistribution of radioactivity, Lung” value is 1.86 ± 1.60 %ID/g; the “Biodistribution of radioactivity, Muscle” value is listed as 0.28 ± 0.24 %ID/g; the “Biodistribution of radioactivity, Uterus” value amounted to 0.43 ± 0.38 %ID/g. Besides, in data set [1] (30 min), the “Biodistribution … Amygdala” value was determined as 0.07 ± 0.03 %ID/g; the “Biodistribution … Basal Hypothalamus” value was 0.06 ± 0.01 %ID/g; the “Biodistribution of radioactivity, Blood” value was 0.58 ± 0.07 %ID/g; the “Biodistribution of radioactivity, Heart” value is 0.61 ± 0.18 %ID/g. In data set [1] (30 min), the “Biodistribution of radioactivity, Kidney” value amounted to 0.75 ± 0.07 %ID/g; the “Biodistribution of radioactivity, Liver” value is 3.90 ± 0.15 %ID/g; the “Biodistribution of radioactivity, Lung” value was found to be 1.41 ± 0.72 %ID/g; the “Biodistribution of radioactivity, Muscle” value is 0.26 ± 0.02 %ID/g. For the same compound, the “Biodistribution of radioactivity, Uterus” value in data set [1] (30 min) stood at 0.41 ± 0.07 %ID/g. For the same compound, in data set [1] (60 min), the “Biodistribution … Amygdala” value turned out to be 0.09 ± 0.02 %ID/g; the “Biodistribution … Basal Hypothalamus” value is on record as 0.06 ± 0.01 %ID/g; the “Biodistribution of radioactivity in brain region, Dorsal Striatum” value stood at 0.04 ± 0.01 %ID/g; the “Biodistribution of radioactivity, Blood” value was 0.55 ± 0.27 %ID/g. In data set [1] (60 min), the “Biodistribution of radioactivity, Heart” value is on record as 0.54 ± 0.28 %ID/g; the “Biodistribution of radioactivity, Kidney” value is 0.69 ± 0.30 %ID/g; the “Biodistribution of radioactivity, Liver” value came out at 3.09 ± 1.34 %ID/g; the “Biodistribution of radioactivity, Lung” value is 1.45 ± 1.04 %ID/g. Further, in data set [1] (60 min), the “Biodistribution of radioactivity, Muscle” value amounted to 0.23 ± 0.11 %ID/g; the “Biodistribution of radioactivity, Uterus” value was 0.45 ± 0.23 %ID/g; the “Biodistribution of radioactivity, Brain” value is on record as 0.04 ± 0.02 %ID/g. Also, in data set [1] (120 min), the “Biodistribution … Amygdala” value worked out at 0.06 ± 0.01 %ID/g; the “Biodistribution of radioactivity in brain region, Cerebellum” value amounted to 0.03 ± 0.01 %ID/g; the “Biodistribution of radioactivity in brain region, Dorsal Striatum” value is 0.03 ± 0.01 %ID/g; the “Biodistribution of radioactivity in brain region, Remaining Brain” value is listed as 0.03 ± 0.01 %ID/g. Also, in data set [1] (120 min), the “Biodistribution of radioactivity, Blood” value was 0.38 ± 0.14 %ID/g; the “Biodistribution of radioactivity, Heart” value is on record as 0.38 ± 0.06 %ID/g; the “Biodistribution of radioactivity, Kidney” value is 0.42 ± 0.10 %ID/g; the “Biodistribution of radioactivity, Liver” value stood at 1.81 ± 0.30 %ID/g. Also, in data set [1] (120 min), the “Biodistribution of radioactivity, Muscle” value stood at 0.14 ± 0.03 %ID/g; the “Biodistribution of radioactivity, Uterus” value is recorded as 0.30 ± 0.10 %ID/g; the “Biodistribution of radioactivity, Brain” value is reported as 0.02 ± 0.01 %ID/g.
With `COc1cc(OC2CCN(C(C)=O)CC2)ccc1C(=O)N1CCC(N2C(=O)OCc3ccccc32)CC1` [Compound L-371257], in data set [2], the brain penetration entry was “very poor brain penetrant”.
As to `CS(=O)(=O)N1CCC(Oc2ccc(CC(=O)N3CCC(N4C(=O)CCc5ccccc54)CC3)c(OC/C=C/I)c2)CC1` [Compound 1, (E)-1-(1-(2-(2-(3-Iodoallyloxy)-4-(1-(methylsulfonyl)piperidin-4-yloxy)phenyl)acetyl)piperidin-4-yl)-3,4-dihydroquinolin-2(1H)-one], the “potency for the human OTR over V1aR” value on human OTR was determined as 79 fold.
For `CS(=O)(=O)N1CCC(Oc2ccc(CC(=O)N3CCC(N4C(=O)CCc5ccccc54)CC3)c(O)c2)CC1` [Compound 13, 1-(1-(2-(2-Hydroxy-4-(1-(methylsulfonyl)piperidin-4-yloxy)phenyl)acetyl)piperidin-4-yl)-3,4-dihydroquinolin-2(1H)-one], the “Ki Human V1aR” value on human V1aR is on record as “no detectable affinity”. In data set [3], the “Ki Human V1b” value was “no detectable affinity”. The “Ki Human V2” value in data set [4] is on record as “no detectable affinity”.
Consider `COc1cc(OC2CCN(S(C)(=O)=O)CC2)ccc1CC(=O)N1CCC(N2C(=O)CCc3ccccc32)CC1` [Compound 4, 1-(1-(2-(2-Methoxy-4-((1-(methylsulfonyl)piperidin-4-yl)oxy)phenyl)acetyl)piperidin-4-yl)-3,4-dihydroquinolin-2(1H)-one], for which, in the data set with rodent OTR, the “selectivity for the rodent OTR over V1aR” value was “four times more selective”.
